Measurements taken from ChEMBL document CHEMBL2073766, “Effects of grapefruit juice and orange juice components on P-glycoprotein- and MRP2-mediated drug efflux” (Br J Pharmacol, 2004).
One block for each molecule: values may come before it.

Experiments:
Assay type in all cases: functional, cell-based
[1] = target: T1, ATP-dependent translocase ABCB1 (Homo sapiens, UniProt P08183); test: TP_TRANSPORTER: increase in saquinavir intracellular accumulation of 6',7'-Dihydroxybergamottin at a concentration of 20uM in LLC-GA5-COL150 cells; settings: pig, llc-ga5-col150, 20 µM
T1 sequence (P08183 whole entry): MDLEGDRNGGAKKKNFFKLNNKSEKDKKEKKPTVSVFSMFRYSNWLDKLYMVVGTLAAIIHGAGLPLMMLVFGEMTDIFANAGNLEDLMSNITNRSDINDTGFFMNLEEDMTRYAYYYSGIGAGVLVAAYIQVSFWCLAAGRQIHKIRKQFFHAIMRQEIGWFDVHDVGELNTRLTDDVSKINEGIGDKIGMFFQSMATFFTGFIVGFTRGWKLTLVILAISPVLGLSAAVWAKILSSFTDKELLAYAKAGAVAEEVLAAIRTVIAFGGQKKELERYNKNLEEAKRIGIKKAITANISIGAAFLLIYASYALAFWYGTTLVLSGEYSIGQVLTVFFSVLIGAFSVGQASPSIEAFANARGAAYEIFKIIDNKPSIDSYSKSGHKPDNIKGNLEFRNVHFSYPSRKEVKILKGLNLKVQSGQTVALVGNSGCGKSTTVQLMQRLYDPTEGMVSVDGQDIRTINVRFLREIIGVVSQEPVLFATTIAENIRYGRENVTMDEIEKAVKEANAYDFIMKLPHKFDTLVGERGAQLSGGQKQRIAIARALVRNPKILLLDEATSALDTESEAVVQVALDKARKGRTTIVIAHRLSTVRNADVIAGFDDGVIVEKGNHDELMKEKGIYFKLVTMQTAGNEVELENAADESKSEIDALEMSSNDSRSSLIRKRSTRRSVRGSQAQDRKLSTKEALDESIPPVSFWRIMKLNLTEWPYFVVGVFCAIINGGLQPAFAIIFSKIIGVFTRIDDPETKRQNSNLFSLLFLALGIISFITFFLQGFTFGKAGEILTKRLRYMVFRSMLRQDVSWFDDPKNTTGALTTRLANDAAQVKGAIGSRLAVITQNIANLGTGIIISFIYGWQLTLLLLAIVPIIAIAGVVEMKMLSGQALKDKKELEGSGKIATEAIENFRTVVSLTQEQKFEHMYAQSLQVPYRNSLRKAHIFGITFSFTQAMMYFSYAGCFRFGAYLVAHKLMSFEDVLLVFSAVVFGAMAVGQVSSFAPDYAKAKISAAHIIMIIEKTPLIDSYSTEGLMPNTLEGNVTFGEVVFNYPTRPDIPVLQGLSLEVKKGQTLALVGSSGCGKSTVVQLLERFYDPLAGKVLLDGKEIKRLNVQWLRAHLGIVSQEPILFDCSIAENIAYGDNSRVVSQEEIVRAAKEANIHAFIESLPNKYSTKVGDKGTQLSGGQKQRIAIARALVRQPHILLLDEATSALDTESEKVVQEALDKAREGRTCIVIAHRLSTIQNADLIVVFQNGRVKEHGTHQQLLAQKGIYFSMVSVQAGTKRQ
Summary of the method: (§1)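 LLC-GA5-COL150 (human MDR1-transfected LLC-PK1; colchicine withdrawn 6 h before assay) and LLC-PK1 control cells were grown 3 days in four-well dishes. Uptake of 5 µM [¹⁴C]saquinavir ± inhibitor ran 90 min in pH 7.4 HEPES buffer at 37°C and was stopped with ice-cold washes. Cell/medium ratio was normalised to Lowry protein. Potentiation ratio = % of control (MDR1 cells) / % of control (LLC-PK1) × 100; mean ± s.e.m. of three experiments.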

[2] = target: T1, ATP-dependent translocase ABCB1; test: TP_TRANSPORTER: increase in Vinblastine intracellular accumulation of 6',7'-Dihydroxybergamottin at a concentration of 20uM in LLC-GA5-COL150 cells; settings: pig, llc-ga5-col150, 20 µM
Summary of the method: (§2)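 LLC-GA5-COL150 (LLC-PK1 transfected with human MDR1; grown with 150 ng ml⁻¹ colchicine, withdrawn 6 h before assay) and parental LLC-PK1 seeded in four-well dishes and grown 3 days. Cells were incubated 90 min with 20 nM [³H]vinblastine ± inhibitor in HEPES buffer, pH 7.4, 37°C, then washed in ice-cold buffer. Read-out was cell/medium ratio per mg protein (Lowry) by scintillation. Uptake potentiation ratio = % of control in transfectant / % of control in LLC-PK1 × 100; mean ± s.e.m., n=3.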

[3] = target: T1, ATP-dependent translocase ABCB1; test: TP_TRANSPORTER: increase in Vinblastine intracellular accumulation in the presence of Bergamottin at 20uM in LLC-GA5-COL150 cells; settings: pig, llc-ga5-col150, 20 µM; summary of the method: as §2
[4] = target: T1, ATP-dependent translocase ABCB1; test: TP_TRANSPORTER: increase in Vinblastine intracellular accumulation in the presence of MK-571 at 50uM in LLC-GA5-COL150 cells; settings: pig, llc-ga5-col150, 50 µM; summary of the method: as §2
[5] = target: T1, ATP-dependent translocase ABCB1; test: TP_TRANSPORTER: increase in saquinavir intracellular accumulation in the presence of Nobiletin at 20uM in LLC-GA5-COL150 cells; settings: pig, llc-ga5-col150, 20 µM; summary of the method: as §1
[6] = target: T1, ATP-dependent translocase ABCB1; test: TP_TRANSPORTER: increase in Vinblastine intracellular accumulation of Nobiletin at a concentration of 20uM in LLC-GA5-COL150 cells; settings: pig, llc-ga5-col150, 20 µM; summary of the method: as §2
[7] = target: T1, ATP-dependent translocase ABCB1; test: TP_TRANSPORTER: increase in saquinavir intracellular accumulation in the presence of Probenecid at 5mM in LLC-GA5-COL150 cells; settings: pig, llc-ga5-col150, 5000 µM; summary of the method: as §1
[8] = target: T1, ATP-dependent translocase ABCB1; test: TP_TRANSPORTER: increase in Vinblastine intracellular accumulation in the presence of Probenecid at 5mM in LLC-GA5-COL150 cells; settings: pig, llc-ga5-col150, 5000 µM; summary of the method: as §2
[9] = target: T1, ATP-dependent translocase ABCB1; test: TP_TRANSPORTER: increase in Vinblastine intracellular accumulation in the presence of Sulfinpyrazone at 5mM in LLC-GA5-COL150 cells; settings: pig, llc-ga5-col150, 5000 µM; summary of the method: as §2
[10] = target: T1, ATP-dependent translocase ABCB1; test: TP_TRANSPORTER: increase in saquinavir intracellular accumulation in the presence of Sulfinpyrazone at 5mM in LLC-GA5-COL150 cells; settings: pig, llc-ga5-col150, 5000 µM; summary of the method: as §1
[11] = target: T1, ATP-dependent translocase ABCB1; test: TP_TRANSPORTER: increase in Vinblastine intracellular accumulation of Tangeretin at a concentration of 20uM in LLC-GA5-COL150 cells; settings: pig, llc-ga5-col150, 20 µM; summary of the method: as §2
[12] = target: T1, ATP-dependent translocase ABCB1; test: TP_TRANSPORTER: increase in saquinavir intracellular accumulation of Tangeretin at a concentration of 20uM in LLC-GA5-COL150 cells; settings: pig, llc-ga5-col150, 20 µM; summary of the method: as §1

Activity [1]: inhibitor [+]
Activity [2]: inhibitor [+]
SMILES: C/C(=C\COc1c2ccoc2cc2oc(=O)ccc12)CC[C@@H](O)C(C)(C)O

Activity [3]: is not an inhibitor [-]
SMILES: CC(C)=CCC/C(C)=C/COc1c2ccoc2cc2oc(=O)ccc12 [BERGAMOTTIN]

Activity [4]: is not an inhibitor [-]
SMILES: CN(C)C(=O)CCSC(SCCC(=O)O)c1cccc(/C=C/c2ccc3ccc(Cl)cc3n2)c1 (configuration not stated) [MK-571]

Activity [5]: is not an inhibitor [-]
Activity [6]: inhibitor [+]
SMILES: COc1ccc(-c2cc(=O)c3c(OC)c(OC)c(OC)c(OC)c3o2)cc1OC [NOBILETIN]

Activity [7]: is not an inhibitor [-]
Activity [8]: is not an inhibitor [-]
SMILES: CCCN(CCC)S(=O)(=O)c1ccc(C(=O)O)cc1 [PROBENECID]

Activity [9]: is not an inhibitor [-]
Activity [10]: is not an inhibitor [-]
SMILES: O=C1C(CC[S+]([O-])c2ccccc2)C(=O)N(c2ccccc2)N1c1ccccc1 (configuration not stated) [SULFINPYRAZONE]

Activity [11]: inhibitor [+]
Activity [12]: inhibitor [+]
SMILES: COc1ccc(-c2cc(=O)c3c(OC)c(OC)c(OC)c(OC)c3o2)cc1 [TANGERETIN]
